According to ChEMBL document CHEMBL1152541, “Staurosporine tethered peptide ligands that target cAMP-dependent protein kinase (PKA): optimization and selectivity profiling” (Bioorg Med Chem, 2009):
Blank lines part the entries; values can stand above or below the compound they belong to. Activity calls are given as the source filed them. The calls are words filed in the database; no cut-off is given here. *1 amine or outer side, *2 acyl side, *3 side chain or, on linkers, in order; H or OH if unused. Where a SMILES comes first, the peptide text is derived from it. Bridges are numbered along the chain shown (N, C = ends). [ ]: non-standard residue; d: D form. The star is where a group is joined. Staurosporine = CO[C@@H]1[C@H](N(C)*)C[C@H]2O[C@]1(C)n1c3ccccc3c3c4c(c5c6ccccc6n2c5c31)C(=O)NC4; Suc = O=C(CCC(=O)[*:2])[*:1]; Dap = NC[C@H](N)C(=O)O; βAla = NCCC(=O)O

Assays:
[1] = target: Tyrosine-protein kinase receptor UFO (Homo sapiens) (UniProt P30530); assay: Binding affinity to human AXL at 500 nM by cell-based competition binding assay relative to control in presence of DTT
In short: (§1)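 Kinase binding profiling ran on a commercial (Ambit) competitive binding screen against a panel of 90 kinases. The screen used reducing conditions with 7.5 mM DTT. To withstand the DTT, the bivalent ligand was tested as its amide isostere, with the disulfide replaced. A staurosporine derivative carrying a 3 β-alanine linker was run as the reference compound.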

[2] = target: Angiopoietin-1 receptor (Homo sapiens) (UniProt Q02763); assay: Binding affinity to human TIE2 at 500 nM by cell-based competition binding assay relative to control in presence of DTT
[3] = target: T1, Aurora kinase A (Homo sapiens) (UniProt O14965); assay: Binding affinity to human aurora kinase A at 500 nM by cell-based competition binding assay relative to control in presence of DTT
T1 sequence (whole entry): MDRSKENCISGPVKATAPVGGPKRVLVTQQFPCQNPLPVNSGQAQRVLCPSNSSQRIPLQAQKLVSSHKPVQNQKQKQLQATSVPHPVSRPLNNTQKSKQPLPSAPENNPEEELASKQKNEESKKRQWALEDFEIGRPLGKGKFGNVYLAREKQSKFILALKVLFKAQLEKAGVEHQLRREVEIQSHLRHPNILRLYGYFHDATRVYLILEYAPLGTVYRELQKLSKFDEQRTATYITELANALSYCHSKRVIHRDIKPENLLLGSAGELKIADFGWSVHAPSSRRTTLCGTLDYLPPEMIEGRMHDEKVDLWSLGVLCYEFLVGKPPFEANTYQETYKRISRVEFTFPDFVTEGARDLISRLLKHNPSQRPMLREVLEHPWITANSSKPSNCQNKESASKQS

[4] = target: Focal adhesion kinase 1 (Homo sapiens) (UniProt Q05397); assay: Binding affinity to human PTK2 at 500 nM by cell-based competition binding assay relative to control in presence of DTT
[5] = target: Serine/threonine-protein kinase PLK3 (Homo sapiens) (UniProt Q9H4B4); assay: Binding affinity to human PLK3 at 500 nM by cell-based competition binding assay relative to control in presence of DTT
[6] = target: Tyrosine-protein kinase BTK (Homo sapiens) (UniProt Q06187); assay: Binding affinity to human BTK at 500 nM by cell-based competition binding assay relative to control in presence of DTT; in short: as §1
[7] = target: T2, TGF-beta receptor type-1 (Homo sapiens) (UniProt P36897); assay: Binding affinity to human TGFBR1 at 500 nM by cell-based competition binding assay relative to control in presence of DTT
T2 sequence (whole entry): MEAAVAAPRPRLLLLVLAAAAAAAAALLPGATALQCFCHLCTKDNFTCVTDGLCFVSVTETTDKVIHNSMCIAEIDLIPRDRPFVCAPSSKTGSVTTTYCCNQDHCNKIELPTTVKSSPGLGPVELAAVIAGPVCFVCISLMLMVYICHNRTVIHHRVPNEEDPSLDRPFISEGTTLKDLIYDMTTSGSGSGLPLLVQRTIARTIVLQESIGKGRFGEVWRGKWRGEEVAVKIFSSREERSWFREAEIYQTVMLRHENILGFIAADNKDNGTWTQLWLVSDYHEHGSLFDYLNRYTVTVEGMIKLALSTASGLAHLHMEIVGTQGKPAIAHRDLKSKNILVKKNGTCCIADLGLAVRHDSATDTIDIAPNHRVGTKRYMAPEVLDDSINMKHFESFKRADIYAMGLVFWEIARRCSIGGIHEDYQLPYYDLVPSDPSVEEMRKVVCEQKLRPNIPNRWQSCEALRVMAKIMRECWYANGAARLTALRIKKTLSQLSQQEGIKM

[8] = target: Fibroblast growth factor receptor 3 (Homo sapiens) (UniProt P22607); assay: Binding affinity to human FGFR3 at 500 nM by cell-based competition binding assay relative to control in presence of DTT
In short: (§2)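 Commercial (Ambit) competitive kinase-binding panel of 90 kinases measured the binding profile. Run under reducing conditions of 7.5 mM DTT. Binding is expressed relative to control.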

[9] = target: Platelet-derived growth factor receptor alpha (Homo sapiens) (UniProt P16234); assay: Binding affinity to human PDGFRalpha at 500 nM by cell-based competition binding assay relative to control in presence of DTT
[10] = target: Tyrosine-protein kinase JAK2 (Homo sapiens) (UniProt O60674); assay: Binding affinity to human JAK2 kinase domain 2 at 200 nM by cell-based competition binding assay relative to control in presence of DTT
In short: (§3)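 Competition binding screen (Ambit) across a panel of 90 kinases, scoring test ligand displacement of each kinase's binding relative to control. The screen ran under reducing conditions with 7.5 mM DTT.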

[11] = target: Macrophage colony-stimulating factor 1 receptor (Homo sapiens) (UniProt P07333); assay: Binding affinity to human CSF1R at 200 nM by cell-based competition binding assay relative to control in presence of DTT; in short: as §2
Chain of Macrophage colony-stimulating factor 1 receptor (Homo sapiens) (P07333 whole entry): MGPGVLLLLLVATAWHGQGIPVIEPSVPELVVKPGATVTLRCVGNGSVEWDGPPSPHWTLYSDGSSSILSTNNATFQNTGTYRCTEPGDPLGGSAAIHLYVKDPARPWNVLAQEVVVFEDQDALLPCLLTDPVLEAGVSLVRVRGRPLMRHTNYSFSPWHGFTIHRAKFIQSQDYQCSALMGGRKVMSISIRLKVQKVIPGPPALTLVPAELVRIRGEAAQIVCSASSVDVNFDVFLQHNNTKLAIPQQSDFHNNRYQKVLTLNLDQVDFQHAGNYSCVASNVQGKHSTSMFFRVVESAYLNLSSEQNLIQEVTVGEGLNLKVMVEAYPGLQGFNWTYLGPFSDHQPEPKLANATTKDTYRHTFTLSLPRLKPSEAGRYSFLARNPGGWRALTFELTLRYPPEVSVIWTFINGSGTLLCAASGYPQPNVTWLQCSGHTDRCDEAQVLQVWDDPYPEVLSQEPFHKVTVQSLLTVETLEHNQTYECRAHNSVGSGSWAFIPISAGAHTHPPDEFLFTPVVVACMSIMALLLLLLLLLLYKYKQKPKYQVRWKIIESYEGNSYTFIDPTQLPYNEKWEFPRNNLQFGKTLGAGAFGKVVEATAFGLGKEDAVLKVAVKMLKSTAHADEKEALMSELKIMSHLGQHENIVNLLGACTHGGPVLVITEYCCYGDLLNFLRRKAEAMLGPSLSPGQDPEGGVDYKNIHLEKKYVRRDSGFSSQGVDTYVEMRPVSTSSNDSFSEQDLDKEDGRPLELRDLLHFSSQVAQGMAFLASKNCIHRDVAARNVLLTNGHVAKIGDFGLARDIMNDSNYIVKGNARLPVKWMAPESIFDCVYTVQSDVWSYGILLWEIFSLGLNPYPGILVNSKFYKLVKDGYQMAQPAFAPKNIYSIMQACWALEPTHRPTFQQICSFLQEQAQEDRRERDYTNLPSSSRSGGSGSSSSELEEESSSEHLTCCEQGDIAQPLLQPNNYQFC

[12] = Inhibition of PKA assessed as [gamma-32P]ATP labeling of kemptide at 33 to 100 nM by liquid scintillation counting in presence of DTT
[13] = target: Hepatocyte growth factor receptor (Homo sapiens) (UniProt P08581); assay: Binding affinity to human MET at 200 nM by cell-based competition binding assay relative to control in presence of DTT
[14] = target: Fibroblast growth factor receptor 2 (Homo sapiens) (UniProt P21802); assay: Binding affinity to human FGFR2 at 200 nM by cell-based competition binding assay relative to control in presence of DTT; in short: as §2
Chain of Fibroblast growth factor receptor 2 (Homo sapiens) (P21802 22-821 limits assumed): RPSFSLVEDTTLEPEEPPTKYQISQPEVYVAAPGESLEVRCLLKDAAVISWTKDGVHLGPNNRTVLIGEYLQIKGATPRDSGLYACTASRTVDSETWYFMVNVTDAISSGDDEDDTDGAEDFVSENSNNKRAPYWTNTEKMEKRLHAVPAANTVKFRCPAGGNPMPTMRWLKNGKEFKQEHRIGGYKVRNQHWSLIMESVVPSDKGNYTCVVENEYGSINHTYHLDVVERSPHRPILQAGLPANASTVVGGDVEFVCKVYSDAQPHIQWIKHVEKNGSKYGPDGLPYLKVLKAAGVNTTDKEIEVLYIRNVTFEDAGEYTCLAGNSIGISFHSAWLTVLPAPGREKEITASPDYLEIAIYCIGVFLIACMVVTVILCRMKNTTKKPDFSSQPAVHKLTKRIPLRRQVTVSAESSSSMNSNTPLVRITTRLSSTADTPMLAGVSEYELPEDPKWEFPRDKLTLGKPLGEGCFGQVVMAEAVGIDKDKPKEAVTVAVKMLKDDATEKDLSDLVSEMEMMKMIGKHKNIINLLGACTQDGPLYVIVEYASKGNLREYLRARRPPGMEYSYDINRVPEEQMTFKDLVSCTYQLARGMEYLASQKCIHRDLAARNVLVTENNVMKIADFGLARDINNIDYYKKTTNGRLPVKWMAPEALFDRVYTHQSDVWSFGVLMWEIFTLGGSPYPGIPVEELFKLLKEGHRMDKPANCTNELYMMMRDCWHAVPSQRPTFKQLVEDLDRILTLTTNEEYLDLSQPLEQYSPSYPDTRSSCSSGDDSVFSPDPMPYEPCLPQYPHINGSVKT

[15] = target: Proto-oncogene tyrosine-protein kinase receptor Ret (Homo sapiens) (UniProt P07949); assay: Binding affinity to human RET at 200 nM by cell-based competition binding assay relative to control in presence of DTT
[16] = target: Phosphatidylinositol 4,5-bisphosphate 3-kinase catalytic subunit alpha isoform (Homo sapiens) (UniProt P42336); assay: Binding affinity to human PIK3Calpha at 200 nM by cell-based competition binding assay relative to control in presence of DTT
Chain of Phosphatidylinositol 4,5-bisphosphate 3-kinase catalytic subunit alpha isoform (Homo sapiens) (P42336 whole entry, canonical isoform): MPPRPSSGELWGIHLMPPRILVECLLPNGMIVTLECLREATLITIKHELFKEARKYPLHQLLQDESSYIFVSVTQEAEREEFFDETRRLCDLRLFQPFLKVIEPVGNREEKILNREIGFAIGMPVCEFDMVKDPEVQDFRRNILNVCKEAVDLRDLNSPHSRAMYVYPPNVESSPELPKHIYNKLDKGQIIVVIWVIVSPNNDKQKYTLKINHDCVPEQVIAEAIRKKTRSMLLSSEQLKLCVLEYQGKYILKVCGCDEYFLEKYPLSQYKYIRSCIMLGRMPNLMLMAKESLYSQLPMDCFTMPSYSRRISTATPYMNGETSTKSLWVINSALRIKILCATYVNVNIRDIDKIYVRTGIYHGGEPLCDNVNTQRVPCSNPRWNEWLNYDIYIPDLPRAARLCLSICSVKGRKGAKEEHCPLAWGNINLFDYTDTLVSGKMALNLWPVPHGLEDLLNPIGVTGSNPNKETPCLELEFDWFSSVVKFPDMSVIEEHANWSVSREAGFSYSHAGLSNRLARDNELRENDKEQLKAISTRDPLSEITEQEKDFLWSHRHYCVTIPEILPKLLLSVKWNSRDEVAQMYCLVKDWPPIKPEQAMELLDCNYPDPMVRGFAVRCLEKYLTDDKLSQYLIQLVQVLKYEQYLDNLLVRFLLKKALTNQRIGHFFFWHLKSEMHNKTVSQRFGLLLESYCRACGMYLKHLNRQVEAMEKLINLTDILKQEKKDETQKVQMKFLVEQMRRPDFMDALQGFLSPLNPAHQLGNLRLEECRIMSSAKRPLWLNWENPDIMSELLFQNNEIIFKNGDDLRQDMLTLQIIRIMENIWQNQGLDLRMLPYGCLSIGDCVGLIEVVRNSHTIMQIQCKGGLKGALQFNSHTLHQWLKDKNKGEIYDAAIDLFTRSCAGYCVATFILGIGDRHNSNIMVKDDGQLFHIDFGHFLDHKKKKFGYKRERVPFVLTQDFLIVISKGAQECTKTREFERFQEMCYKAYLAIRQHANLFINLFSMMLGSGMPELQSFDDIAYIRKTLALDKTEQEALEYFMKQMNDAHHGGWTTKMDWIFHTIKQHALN

[17] = target: Cyclin-dependent kinase 7 (Homo sapiens) (UniProt P50613); assay: Binding affinity to human CDK7 at 50 nM by cell-based competition binding assay relative to control in presence of DTT; in short: as §1
[18] = target: Mitogen-activated protein kinase kinase kinase 4 (Homo sapiens) (UniProt Q9Y6R4); assay: Binding affinity to human MAP3K4 at 50 nM by cell-based competition binding assay relative to control in presence of DTT; in short: as §3
Chain of Mitogen-activated protein kinase kinase kinase 4 (Homo sapiens) (Q9Y6R4 whole entry): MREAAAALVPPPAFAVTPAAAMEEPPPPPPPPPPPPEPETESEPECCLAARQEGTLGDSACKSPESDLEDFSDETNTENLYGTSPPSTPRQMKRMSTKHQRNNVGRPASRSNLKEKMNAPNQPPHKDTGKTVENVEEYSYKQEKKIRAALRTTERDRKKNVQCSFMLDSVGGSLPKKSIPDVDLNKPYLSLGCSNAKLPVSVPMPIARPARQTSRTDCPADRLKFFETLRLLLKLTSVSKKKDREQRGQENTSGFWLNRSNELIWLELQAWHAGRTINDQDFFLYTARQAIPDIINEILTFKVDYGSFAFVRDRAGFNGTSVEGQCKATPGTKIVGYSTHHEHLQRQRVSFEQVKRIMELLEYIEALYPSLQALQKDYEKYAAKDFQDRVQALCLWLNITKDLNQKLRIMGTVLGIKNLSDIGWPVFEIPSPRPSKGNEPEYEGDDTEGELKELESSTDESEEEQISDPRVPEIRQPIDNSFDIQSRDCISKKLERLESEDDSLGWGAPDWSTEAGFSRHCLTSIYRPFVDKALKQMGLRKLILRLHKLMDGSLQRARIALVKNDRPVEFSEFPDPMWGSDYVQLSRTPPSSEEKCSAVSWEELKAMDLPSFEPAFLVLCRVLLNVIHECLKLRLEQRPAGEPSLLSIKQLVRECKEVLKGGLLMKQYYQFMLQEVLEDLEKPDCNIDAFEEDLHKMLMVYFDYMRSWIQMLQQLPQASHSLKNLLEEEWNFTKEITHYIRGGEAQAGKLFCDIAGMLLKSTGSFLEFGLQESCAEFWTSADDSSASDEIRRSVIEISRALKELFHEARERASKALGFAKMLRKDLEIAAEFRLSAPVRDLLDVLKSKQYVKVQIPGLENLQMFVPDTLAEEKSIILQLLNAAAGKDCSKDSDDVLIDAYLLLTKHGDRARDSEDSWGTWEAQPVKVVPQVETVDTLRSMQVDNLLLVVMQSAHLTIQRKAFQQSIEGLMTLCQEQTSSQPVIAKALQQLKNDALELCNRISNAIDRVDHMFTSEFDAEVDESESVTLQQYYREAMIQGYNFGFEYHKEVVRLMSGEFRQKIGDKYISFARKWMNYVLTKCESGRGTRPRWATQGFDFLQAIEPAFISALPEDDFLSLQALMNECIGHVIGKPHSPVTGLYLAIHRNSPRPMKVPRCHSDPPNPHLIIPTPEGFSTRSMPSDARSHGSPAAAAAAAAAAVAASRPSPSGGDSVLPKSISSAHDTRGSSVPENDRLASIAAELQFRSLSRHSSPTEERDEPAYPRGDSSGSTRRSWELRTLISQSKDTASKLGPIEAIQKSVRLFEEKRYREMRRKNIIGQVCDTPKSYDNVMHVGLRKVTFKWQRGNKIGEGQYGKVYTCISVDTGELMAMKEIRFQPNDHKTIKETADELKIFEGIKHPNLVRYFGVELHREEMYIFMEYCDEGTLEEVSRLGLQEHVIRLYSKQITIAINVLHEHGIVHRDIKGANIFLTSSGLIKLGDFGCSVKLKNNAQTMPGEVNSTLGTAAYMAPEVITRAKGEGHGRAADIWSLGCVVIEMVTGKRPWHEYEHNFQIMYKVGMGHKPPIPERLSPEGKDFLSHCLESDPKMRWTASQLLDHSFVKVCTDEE

[19] = tested on: Tyrosine-protein kinase ABL1 (Homo sapiens), P00519 [E255K]; assay: Binding affinity to human ABL1 E255K mutant at 50 nM by cell-based competition binding assay relative to control in presence of DTT; in short: as §1
[20] = target: MAP kinase-interacting serine/threonine-protein kinase 1 (Homo sapiens) (UniProt Q9BUB5); assay: Binding affinity to human MKNK1 at 50 nM by cell-based competition binding assay relative to control in presence of DTT
Chain of MAP kinase-interacting serine/threonine-protein kinase 1 (Homo sapiens) (Q9BUB5 whole entry, looked up, canonical isoform): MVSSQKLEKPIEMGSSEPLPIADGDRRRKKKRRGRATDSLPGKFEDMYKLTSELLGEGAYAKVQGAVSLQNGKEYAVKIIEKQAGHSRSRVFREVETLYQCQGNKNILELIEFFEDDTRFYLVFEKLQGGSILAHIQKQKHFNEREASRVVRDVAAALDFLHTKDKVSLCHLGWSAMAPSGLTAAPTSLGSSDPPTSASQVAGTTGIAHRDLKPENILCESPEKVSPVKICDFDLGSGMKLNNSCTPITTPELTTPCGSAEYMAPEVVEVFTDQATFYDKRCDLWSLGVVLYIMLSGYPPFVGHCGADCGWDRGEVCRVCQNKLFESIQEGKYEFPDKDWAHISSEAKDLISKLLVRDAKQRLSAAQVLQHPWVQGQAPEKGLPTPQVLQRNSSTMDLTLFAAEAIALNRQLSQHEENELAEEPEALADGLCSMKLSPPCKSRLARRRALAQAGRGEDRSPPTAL

[21] = target: Phosphatidylinositol 4,5-bisphosphate 3-kinase catalytic subunit alpha isoform (Homo sapiens) (UniProt P42336); assay: Binding affinity to human PIK3Calpha at 50 nM by cell-based competition binding assay relative to control in presence of DTT

Activity [1]: 8%
Activity [2]: 38%
Activity [3]: 4.2%
Activity [4]: 65%
Activity [5]: 100%
Activity [6]: 31%
Activity [7]: 75%
Activity [8]: 43%
Activity [9]: 7%
Structure (SMILES): CO[C@@H]1[C@H](N(C)C(=O)CCC(=O)NCCC(=O)NCCC(=O)NCCC(N)=O)C[C@H]2O[C@]1(C)n1c3ccccc3c3c4c(c5c6ccccc6n2c5c31)C(=O)NC4

Activity [10]: 4%
Activity [11]: 44%
inhibition [12]: inactive
Activity [13]: 77%
Activity [14]: 66%
Activity [15]: 40%
Activity [16]: 89%
Structure (SMILES): CO[C@@H]1[C@H](N(C)C(=O)CCC(=O)NCCC(=O)NCCC(=O)NCCC(=O)NCCC(=O)NCCC(=O)NCCC(=O)NCCC(=O)N[C@H]2CSSC[C@@H](C(=O)NCC(N)=O)NC(=O)CNC(=O)[C@H](Cc3ccccc3)NC(=O)[C@H](C(C)C)NC(=O)[C@H](CCCNC(=N)N)NC(=O)[C@H](Cc3ccccc3)NC(=O)[C@H](C(C)C)NC2=O)C[C@H]2O[C@]1(C)n1c3ccccc3c3c4c(c5c6ccccc6n2c5c31)C(=O)NC4 ({Staurosporine-Suc-βAla-βAla-βAla-βAla-βAla-βAla-βAla}-CVFRVFGCG-NH2; disulfide 1-8)

Activity [17]: 98%
Activity [18]: 96%
inhibition [12]: Active
Activity [19]: 97%
Activity [20]: 100%
Activity [21]: 100%
Structure (SMILES): CO[C@@H]1[C@H](N(C)C(=O)CCC(=O)NCCC(=O)NCCC(=O)NCCC(=O)NCCC(=O)NCCC(=O)NCCC(=O)NCCC(=O)N[C@H]2CNC(=O)C[C@@H](C(N)=O)NC(=O)CNC(=O)[C@H](Cc3ccccc3)NC(=O)[C@H](C(C)C)NC(=O)[C@H](CCCNC(=N)N)NC(=O)[C@H](Cc3ccccc3)NC(=O)[C@H](C(C)C)NC2=O)C[C@H]2O[C@]1(C)n1c3ccccc3c3c4c(c5c6ccccc6n2c5c31)C(=O)NC4 ({Staurosporine-Suc-βAla-βAla-βAla-βAla-βAla-βAla-βAla}-[Dap]VFRVFGD-NH2; lactam 1-8)
